Assay results collected from several papers.
Lines come from different studies, so protocols differ.
Target: Ephrin type-B receptor 6 (EPHB6, Homo sapiens, UniProt O15197)
Sequence (O15197 32-1021, as in one of the studies): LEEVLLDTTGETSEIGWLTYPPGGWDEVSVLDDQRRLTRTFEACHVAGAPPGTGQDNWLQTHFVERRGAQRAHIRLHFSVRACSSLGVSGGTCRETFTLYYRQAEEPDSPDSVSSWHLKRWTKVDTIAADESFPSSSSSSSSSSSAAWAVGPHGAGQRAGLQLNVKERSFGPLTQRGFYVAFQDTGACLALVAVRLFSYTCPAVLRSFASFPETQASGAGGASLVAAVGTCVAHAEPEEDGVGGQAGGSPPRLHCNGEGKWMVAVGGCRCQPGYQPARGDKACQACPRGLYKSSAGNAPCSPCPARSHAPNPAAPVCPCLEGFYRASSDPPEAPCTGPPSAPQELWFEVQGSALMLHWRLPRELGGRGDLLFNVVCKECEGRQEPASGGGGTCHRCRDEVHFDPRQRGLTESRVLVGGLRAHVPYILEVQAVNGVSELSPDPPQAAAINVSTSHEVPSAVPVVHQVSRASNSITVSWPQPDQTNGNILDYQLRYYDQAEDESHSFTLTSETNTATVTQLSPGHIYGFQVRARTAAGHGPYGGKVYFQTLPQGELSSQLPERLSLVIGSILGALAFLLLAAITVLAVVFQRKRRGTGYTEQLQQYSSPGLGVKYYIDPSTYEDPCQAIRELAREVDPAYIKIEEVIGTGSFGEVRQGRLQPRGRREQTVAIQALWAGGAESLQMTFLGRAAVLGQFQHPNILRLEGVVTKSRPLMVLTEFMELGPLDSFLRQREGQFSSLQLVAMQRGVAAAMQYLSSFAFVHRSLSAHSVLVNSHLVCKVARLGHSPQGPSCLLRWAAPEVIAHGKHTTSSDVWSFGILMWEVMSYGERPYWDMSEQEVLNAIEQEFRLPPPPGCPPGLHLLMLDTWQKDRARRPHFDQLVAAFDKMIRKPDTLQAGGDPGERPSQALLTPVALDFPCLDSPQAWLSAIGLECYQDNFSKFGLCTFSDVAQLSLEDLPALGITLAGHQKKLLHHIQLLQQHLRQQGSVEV

O=C(c1ccc(Nc2ncc(Cl)c(-c3cc4ccccc4s3)n2)cc1)N1CCC(N2CCCC2)CC1
remaining binding (binding; competition with immobilised ligand; 1 µM): 3.9%

COc1cnc(Nc2cccc(S(N)(=O)=O)c2)nc1N1CCN(c2ccccc2)CC1
remaining binding (binding; competition with immobilised ligand; 1 µM): 95%

CN(c1ccnc(CNc2nc(Nc3ccc4c(c3)CC(=O)N4)ncc2C(F)(F)F)n1)S(C)(=O)=O
remaining binding (cell-free assay; competition with immobilised ligand; 1 µM): 54%

CN(C)c1nccc(-c2cnc3ncccn23)n1
remaining binding (binding; 1 µM): 45%

CNC(=O)c1ccc(Nc2ncc(C(F)(F)F)c(NCc3nccnc3N(C)S(C)(=O)=O)n2)cc1
remaining binding (cell-free assay; competition with immobilised ligand; 0.1 µM): 100%

FC(F)(F)Oc1cccc(-c2cnc3ccc(-c4ccncc4)nn23)c1
remaining binding (cell-free assay; competition with immobilised ligand; 5 µM): 9.3%

c1cncc(-c2cccc(Nc3nccc(NC4CCCCC4)n3)c2)c1
remaining binding (binding; competition with immobilised ligand; 10 µM): 1.6%

F[C@@H]1CCN(c2nccc(-c3cnn4ncccc34)n2)C1
remaining binding (binding; 1 µM): 100%

O=C(c1ccc(Nc2ncc(Cl)c(-c3ccc(Cl)s3)n2)cc1)N1CCC(N2CCCC2)CC1
remaining binding (binding; competition with immobilised ligand; 1 µM): 0%

O=C(O)[C@@H]1[C@@H](Cn2nnc3ccccc3c2=O)CC[C@H]1C(=O)c1ccc(OCCC2CCOCC2)cc1
remaining binding (cell-free assay; competition with immobilised ligand; 1 µM): 100%

CN(CCCC(F)(F)F)c1nccc(-c2cnn3ncccc23)n1
remaining binding (binding; 1 µM): 100%

COc1ncc2cc3ccccc3nc2c1C#N
remaining binding (cell-free assay; competition with immobilised ligand; 5 µM): 73%

CC1CCCN1c1nccc(-c2cnn3ncccc23)n1 (stereo not shown)
remaining binding (binding; 1 µM): 82%

CNC(=O)[C@@H]1CC[C@@H](n2c(-c3ccc4cnccc4c3)nc3ccc(C(=O)NCc4cccc(C(N)=O)c4)cc32)C1
remaining binding (binding; competition with immobilised ligand; 1 µM): 100%

O=C(NCC1CCOCC1)c1n[nH]cc1NC(=O)c1c(F)cccc1F
remaining binding (binding; competition with immobilised ligand; 1 µM): 91%

O=C(NC[C@@H]1[C@H]2CN(C(=O)OCc3cc(C(F)(F)F)cc(C(F)(F)F)c3)C[C@@H]12)c1ccc2[nH]nnc2c1
remaining binding (cell-free assay; competition with immobilised ligand; 1 µM): 100%

C[C@H]1CCN(c2nccc(-c3cnn4ncccc34)n2)C1
remaining binding (binding; 1 µM): 85%

Cc1c[nH]c2nccc(Oc3c(F)cc(Nc4cc(Cl)nc(N)n4)cc3F)c12
remaining binding (cell-free assay; competition with immobilised ligand; 0.1 µM): 96%

N[C@H]1CCN(c2nccc(-c3cnn4ncccc34)n2)C1
remaining binding (binding; 1 µM): 56%

CC(=O)N1CCC(c2ccc(C(=O)NC3=NCCN3)cc2C(F)(F)F)CC1
remaining binding (cell-free assay; competition with immobilised ligand; 1 µM): 100%

c1cnn2ncc(-c3ccnc(N4CCC45COC5)n3)c2c1
remaining binding (binding; 1 µM): 63%

Cc1cnc(Nc2ccc(C(=O)N3CCC(N4CCCC4)CC3)cc2)nc1-c1cc2ccccc2s1
remaining binding (binding; competition with immobilised ligand; 1 µM): 3.3%
